Legend:
[1] = molecular target: T1, Phosphatidylinositol 4,5-bisphosphate 3-kinase catalytic subunit alpha isoform (Homo sapiens, UniProt P42336); assay: Inhibition of N-terminal His-6-tagged full length human PI3Kalpha expressed in baculovirus-infected sf9 cells after 30 mins by TR-FRET assay
Summary of the method: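 IC50 is the mean of at least three independent experiments, each run in duplicate. Typical variation was below 20%.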

[2] = test system: Phosphatidylinositol 4,5-bisphosphate 3-kinase catalytic subunit alpha isoform (Homo sapiens), P42336 [M772A]; assay: Ratio of PI103 IC50 to compound IC50 for full length human PI3Kalpha M772A mutant
Phosphatidylinositol 4,5-bisphosphate 3-kinase catalytic subunit alpha isoform (Homo sapiens), P42336 [M772A], sequence (P42336 whole entry M772A, canonical isoform): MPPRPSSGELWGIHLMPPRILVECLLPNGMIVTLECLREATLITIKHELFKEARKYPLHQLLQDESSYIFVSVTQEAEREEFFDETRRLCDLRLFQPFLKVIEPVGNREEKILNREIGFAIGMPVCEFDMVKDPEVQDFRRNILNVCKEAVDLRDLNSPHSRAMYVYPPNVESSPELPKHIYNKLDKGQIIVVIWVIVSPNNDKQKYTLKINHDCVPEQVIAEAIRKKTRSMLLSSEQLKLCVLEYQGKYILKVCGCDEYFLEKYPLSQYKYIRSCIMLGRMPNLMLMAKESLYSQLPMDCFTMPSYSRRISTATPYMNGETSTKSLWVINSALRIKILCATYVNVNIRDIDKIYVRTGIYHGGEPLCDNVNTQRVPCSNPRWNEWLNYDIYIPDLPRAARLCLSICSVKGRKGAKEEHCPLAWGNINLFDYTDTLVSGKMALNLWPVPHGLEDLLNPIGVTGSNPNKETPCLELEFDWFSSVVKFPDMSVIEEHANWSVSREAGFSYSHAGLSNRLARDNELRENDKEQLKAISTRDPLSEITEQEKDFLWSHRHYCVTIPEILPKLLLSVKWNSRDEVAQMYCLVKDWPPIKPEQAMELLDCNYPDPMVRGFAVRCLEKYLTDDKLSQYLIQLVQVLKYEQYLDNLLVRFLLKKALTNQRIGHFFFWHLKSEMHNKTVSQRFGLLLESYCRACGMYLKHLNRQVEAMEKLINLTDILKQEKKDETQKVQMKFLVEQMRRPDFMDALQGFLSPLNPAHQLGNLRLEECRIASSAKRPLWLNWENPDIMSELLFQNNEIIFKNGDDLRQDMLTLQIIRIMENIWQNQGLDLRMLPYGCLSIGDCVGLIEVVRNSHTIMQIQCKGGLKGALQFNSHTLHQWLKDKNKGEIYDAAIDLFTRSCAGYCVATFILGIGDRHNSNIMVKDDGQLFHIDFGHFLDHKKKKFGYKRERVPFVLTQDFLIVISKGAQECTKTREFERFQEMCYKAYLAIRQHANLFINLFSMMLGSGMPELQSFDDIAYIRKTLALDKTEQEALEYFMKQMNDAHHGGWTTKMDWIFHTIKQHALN
Summary of the method: (§1)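 Inhibitor IC50s were determined against wild-type PI3Kα and the M772A, D810A and Y836A mutants. The mutants were expressed and purified in-house. […] Fold change is the PI103 IC50 divided by the compound IC50 on the same enzyme form.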

[3] = test system: Phosphatidylinositol 4,5-bisphosphate 3-kinase catalytic subunit alpha isoform (Homo sapiens), P42336 [D810A]; assay: Ratio of PI103 IC50 to compound IC50 for full length human PI3Kalpha D810A mutant; summary of the method: as §1
Phosphatidylinositol 4,5-bisphosphate 3-kinase catalytic subunit alpha isoform (Homo sapiens), P42336 [D810A], sequence (P42336 whole entry D810A, canonical isoform): as the sequence (P42336 whole entry M772A, canonical isoform) above, with A772M, D810A counted along it

[4] = molecular target: Phosphatidylinositol 4,5-bisphosphate 3-kinase catalytic subunit alpha isoform (Homo sapiens, UniProt P42336, M772A); assay: Inhibition of GST-tagged full length human PI3Kalpha M772A mutant expressed in baculovirus-infected sf9 cells after 30 mins by TR-FRET assay
Phosphatidylinositol 4,5-bisphosphate 3-kinase catalytic subunit alpha isoform (Homo sapiens, UniProt P42336, M772A), sequence (P42336 whole entry M772A, canonical isoform): as the sequence (P42336 whole entry M772A, canonical isoform) above
Summary of the method: (§2)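 Each mutant PI3Kα was expressed and purified in-house. IC50 is the mean of at least three independent experiments, each run in duplicate.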

[5] = molecular target: Phosphatidylinositol 4,5-bisphosphate 3-kinase catalytic subunit alpha isoform (Homo sapiens, UniProt P42336, D810A); assay: Inhibition of GST-tagged full length human PI3Kalpha D810A mutant expressed in baculovirus-infected sf9 cells after 30 mins by TR-FRET assay; summary of the method: as §2
Phosphatidylinositol 4,5-bisphosphate 3-kinase catalytic subunit alpha isoform (Homo sapiens, UniProt P42336, D810A), sequence (P42336 whole entry D810A, canonical isoform): as the sequence (P42336 whole entry M772A, canonical isoform) above, with A772M, D810A counted along it

[6] = molecular target: Phosphatidylinositol 4,5-bisphosphate 3-kinase catalytic subunit alpha isoform (Homo sapiens, UniProt P42336, Y836A); assay: Inhibition of GST-tagged full length human PI3Kalpha Y836A mutant expressed in baculovirus-infected sf9 cells after 30 mins by TR-FRET assay; summary of the method: as §2
Phosphatidylinositol 4,5-bisphosphate 3-kinase catalytic subunit alpha isoform (Homo sapiens, UniProt P42336, Y836A), sequence (P42336 whole entry Y836A, canonical isoform): as the sequence (P42336 whole entry M772A, canonical isoform) above, with A772M, Y836A counted along it

[7] = molecular target: T1, Phosphatidylinositol 4,5-bisphosphate 3-kinase catalytic subunit alpha isoform; assay: Ratio of PI103 IC50 to compound IC50 for full length human PI3Kalpha; summary of the method: as §1
[8] = test system: Phosphatidylinositol 4,5-bisphosphate 3-kinase catalytic subunit alpha isoform (Homo sapiens), P42336 [Y836A]; assay: Ratio of PI103 IC50 to compound IC50 for full length human PI3Kalpha Y836A mutant; summary of the method: as §1
Phosphatidylinositol 4,5-bisphosphate 3-kinase catalytic subunit alpha isoform (Homo sapiens), P42336 [Y836A], sequence (P42336 whole entry Y836A, canonical isoform): as the sequence (P42336 whole entry M772A, canonical isoform) above, with A772M, Y836A counted along it

T1 sequence (P42336 whole entry, canonical isoform): as the sequence (P42336 whole entry M772A, canonical isoform) above, with A772M counted along it

Row | SMILES | IC50 [1] | also measured
1 | Oc1cc(O)cc(-c2nc(N3CCOCC3)c3oc4ncccc4c3n2)c1 | 5.9 nM | Ratio IC50 [2]: 19.4; Ratio IC50 [3]: 1.2; IC50 [4]: 53.4 nM; IC50 [5]: 61.3 nM; IC50 [6]: 140 nM; Ratio IC50 [7]: 3; Ratio IC50 [8]: 5.7
2 | O=[N+]([O-])c1cc(O)cc(-c2nc(N3CCOCC3)c3oc4ncccc4c3n2)c1 | > 10000 nM | –
3 | Oc1cc(F)cc(-c2nc(N3CCOCC3)c3oc4ncccc4c3n2)c1 | 40.9 nM | –
4 | Cc1cc(O)cc(-c2nc(N3CCOCC3)c3oc4ncccc4c3n2)c1 | > 10000 nM | –

The next lines start with results.

Row | IC50 [1] | SMILES | also measured
5 | > 10000 nM | Oc1cc(-c2nc(N3CCOCC3)c3oc4ncccc4c3n2)cc(C(F)(F)F)c1 | –
6 | 20.6 nM | Nc1cc(O)cc(-c2nc(N3CCOCC3)c3oc4ncccc4c3n2)c1 | –
7 | 990 nM | Oc1cc(Cl)cc(-c2nc(N3CCOCC3)c3oc4ncccc4c3n2)c1 | –
8 | 1210 nM | Oc1cc(Br)cc(-c2nc(N3CCOCC3)c3oc4ncccc4c3n2)c1 | –

Source: ChEMBL document CHEMBL3108771, “Crystal Structures of PI3Kα Complexed with PI103 and Its Derivatives: New Directions for Inhibitors Design” (ACS Med Chem Lett, 2014)
